Measurements of several laboratories.
Compare with care: the assays were run in different laboratories.
Target: Glycogen synthase kinase-3 alpha (GSK3A, Homo sapiens, UniProt P49840)

SMILES	test	conditions	quantity	result
Cc1nn(C)cc1-c1nc2c(N3CCN(Cc4ccc(Cl)cc4)CC3)c(Cl)cnc2[nH]1	binding, competition with immobilised ligand	1 µM	remaining binding	100%
Cn1cc(-c2cccc(N3CCc4c(sc5c4CC(C)(C)C5)C3=O)c2CO)cc(Nc2ccncn2)c1=O	enzyme activity, inhibitor	1 µM	inhibition	4%
O=c1[nH]c2ccccc2n1C1CCN(Cc2ccc(-c3[nH]c4cc5ncnc5cc4nc3-c3ccccc3)cc2)CC1	cell-free assay	0.5 µM	remaining signal	100%
C#Cc1n[nH]c2c(-c3cn([C@@H](C)c4ccccc4)c(=O)[nH]c3=O)cc(F)cc12	enzyme activity, inhibitor	0.1 µM	inhibition	-1.9%
Cn1cncc1[C@@](O)(COc1ccc(C#N)cc1-c1ccc(OC(F)(F)F)cc1)c1ccc(C#N)cc1	cell-free assay, competition with immobilised ligand	1 µM	remaining binding	100%
Nc1ncc(-c2nc(N3CCOCC3)nc(N3CCOCC3)n2)c(C(F)F)n1	binding, competition with immobilised ligand	10 µM	remaining binding	91%
C#Cc1n[nH]c2c(-c3cn([C@@H](C)c4ccccn4)c(=O)[nH]c3=O)cc(F)cc12	enzyme activity, inhibitor	0.1 µM	inhibition	-0.2%
Cn1cc(-c2cc(F)cc(N3CCn4c(cc5c4CCCC5)C3=O)c2CO)cc(Nc2ccc(N3CCN(C4COC4)CC3)cn2)c1=O	enzyme activity, inhibitor	0.1 µM	inhibition	19%
COc1ncccc1-c1cnn2ccc(N3CCN(C(=O)OC(C)C)CC3)nc12	binding, competition with immobilised ligand	1 µM	remaining binding	100%
